Assay results published in ChEMBL document CHEMBL1127028, “Thromboxane receptor antagonism combined with thromboxane synthase inhibition. 5. Synthesis and evaluation of enantiomers of 8-[[(4-chlorophenyl)sulfonyl]amino]-4-(3-pyridinylalkyl)octanoic acid” (J Med Chem, 1993).

Columns and labels:
Homo sapiens [1] = organism: Homo sapiens; assay: Inhibition of U 46619-induced Aggregation of human Washed platelets; assay type: functional
Outline: (§1)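 Human platelets (washed, or platelet-rich plasma) were aggregated with U 46619, a TxA2/PGH2 mimetic. The test agent was titrated against this challenge and reported as an IC50.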

Thromboxane-A synthase = target: T1, Thromboxane-A synthase (Homo sapiens, UniProt P24557); assay: In vitro inhibition of thromboxane synthetase in microsomal platelet preparation
T1 sequence (P24557 whole entry): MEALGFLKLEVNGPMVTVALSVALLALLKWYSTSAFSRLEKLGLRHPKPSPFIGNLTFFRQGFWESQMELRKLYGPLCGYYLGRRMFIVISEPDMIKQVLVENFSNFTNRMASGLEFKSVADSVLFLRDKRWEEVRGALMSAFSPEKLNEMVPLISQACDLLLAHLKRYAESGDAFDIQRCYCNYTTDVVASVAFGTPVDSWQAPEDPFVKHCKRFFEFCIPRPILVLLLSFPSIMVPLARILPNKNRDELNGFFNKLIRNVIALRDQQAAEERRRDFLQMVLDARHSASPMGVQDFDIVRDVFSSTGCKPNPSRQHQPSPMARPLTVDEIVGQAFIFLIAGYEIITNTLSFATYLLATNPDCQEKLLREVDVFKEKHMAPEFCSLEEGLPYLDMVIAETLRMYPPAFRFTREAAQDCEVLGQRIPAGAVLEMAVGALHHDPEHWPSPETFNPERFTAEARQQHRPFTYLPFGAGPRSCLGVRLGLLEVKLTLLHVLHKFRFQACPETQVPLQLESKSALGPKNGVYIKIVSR

Cavia porcellus [2] = assay: Ex vivo Inhibition of U 46619-induced aggregation of guinea pig platelets at the dose of 10 mg/Kg po per hour expressed as concentration ratio (EC50 of drug/EC50 of control); assay type: functional
Outline: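 Guinea pigs dosed orally at 10 mg/kg; blood sampled 1 h post-dose and platelet aggregation induced ex vivo with U 46619. Result given as concentration ratio, EC50 of U 46619 in drug-treated animals divided by EC50 in vehicle controls (vehicle n = 22). Groups of 4–6 animals; mean ± SEM.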

Homo sapiens [3] = organism: Homo sapiens; assay: Inhibition of U 46619-induced Aggregation of Human Platelet-rich Plasma; assay type: functional; outline: as §1
Homo sapiens [4] = organism: Homo sapiens; assay: Inhibition of U 46619-induced Aggregation of Human Washed Platelets; assay type: functional; outline: as §1
Cavia porcellus [5] = assay: Ex vivo Inhibition of U 46619-induced aggregation of guinea pig platelets at the dose of 3 mg/Kg po per hour expressed as concentration ratio (EC50 of drug/EC50 of control); assay type: functional
Outline: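 Oral dosing of guinea pigs at 3 mg/kg, blood drawn 1 h later, then ex vivo U 46619-induced platelet aggregation measured. Concentration ratio is EC50 of U 46619 for the treated group over EC50 for vehicle controls (n = 22). 4–6 animals per group; values are mean ± SEM.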

Compound `O=C(O)CC[C@@H](CCCCNS(=O)(=O)c1ccc(Cl)cc1)CCCc1cccnc1` has an IC50 (Homo sapiens [1]) of 26 nM, an IC50 (Thromboxane-A synthase) of 4.5 nM and a Concentration ratio (Cavia porcellus [2]) of 54. It also gave an IC50 (Homo sapiens [3]) of 0.55 nM.

`O=C(O)CC[C@H](CCCCNS(=O)(=O)c1ccc(Cl)cc1)CCCc1cccnc1` gave an IC50 (Thromboxane-A synthase) of 5 nM, an IC50 (Homo sapiens [4]) of 11 nM and a Concentration ratio (Cavia porcellus [2]) of 43. It also gave an IC50 (Homo sapiens [3]) of 0.38 nM.

`O=C(O)CC[C@@H](CCCCNS(=O)(=O)c1ccc(Cl)cc1)CCOc1cccnc1` gave a Concentration ratio (Cavia porcellus [5]) of 66, an IC50 (Homo sapiens [1]) of 9 nM and an IC50 (Thromboxane-A synthase) of 13 nM. For the same compound, the IC50 (Homo sapiens [3]) was 0.53 nM.

In the case of `O=C(O)CC[C@H](CCCCNS(=O)(=O)c1ccc(Cl)cc1)CCOc1cccnc1`, the Concentration ratio (Cavia porcellus [5]) is reported as 90, the IC50 (Homo sapiens [1]) is reported as 10 nM and the IC50 (Thromboxane-A synthase) is reported as 3.5 nM. For the same compound, the IC50 (Homo sapiens [3]) was 0.32 nM.

`O=C(O)CCC(CCCCNS(=O)(=O)c1ccc(Cl)cc1)CCCc1cccnc1` (stereo unspecified) showed a Concentration ratio (Cavia porcellus [2]) of 27 and an IC50 (Homo sapiens [3]) of 0.39 nM.

In the case of `O=C(O)CCC(CCCCNS(=O)(=O)c1ccc(Cl)cc1)CCOc1cccnc1` (stereo unspecified), the Concentration ratio (Cavia porcellus [5]) is reported as >100, the IC50 (Thromboxane-A synthase) is reported as 2.6 nM and the IC50 (Homo sapiens [3]) is reported as 0.28 nM.
